Measured values as given in ChEMBL document CHEMBL1143453 (Bioorg Med Chem Lett, 2005).

How the values were obtained:
[1] = target: T1, Alpha-1A adrenergic receptor (Homo sapiens, UniProt P35348); assay: Binding affinity towards alpha-1A adrenergic receptor expressed in human embryonic kidney (HEK293) cells; type: cell-based
T1 sequence (P35348 whole entry): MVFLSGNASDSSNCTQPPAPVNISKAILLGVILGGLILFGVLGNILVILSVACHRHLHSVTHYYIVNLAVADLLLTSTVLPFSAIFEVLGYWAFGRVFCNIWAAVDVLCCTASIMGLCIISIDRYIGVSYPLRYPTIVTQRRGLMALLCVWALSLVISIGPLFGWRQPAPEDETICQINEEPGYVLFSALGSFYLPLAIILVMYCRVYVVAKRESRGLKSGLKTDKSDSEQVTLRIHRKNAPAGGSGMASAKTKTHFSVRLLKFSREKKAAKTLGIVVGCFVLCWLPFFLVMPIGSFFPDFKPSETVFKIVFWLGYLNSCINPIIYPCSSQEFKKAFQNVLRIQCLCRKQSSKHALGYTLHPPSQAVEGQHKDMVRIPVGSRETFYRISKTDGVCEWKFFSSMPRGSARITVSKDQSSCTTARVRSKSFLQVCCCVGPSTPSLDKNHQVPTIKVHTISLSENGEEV

[2] = target: T2, Alpha-1B adrenergic receptor (Homo sapiens, UniProt P35368); assay: Binding affinity towards human alpha-1B adrenergic receptor expressed in human embryonic kidney (HEK293) cells
T2 sequence (P35368 whole entry): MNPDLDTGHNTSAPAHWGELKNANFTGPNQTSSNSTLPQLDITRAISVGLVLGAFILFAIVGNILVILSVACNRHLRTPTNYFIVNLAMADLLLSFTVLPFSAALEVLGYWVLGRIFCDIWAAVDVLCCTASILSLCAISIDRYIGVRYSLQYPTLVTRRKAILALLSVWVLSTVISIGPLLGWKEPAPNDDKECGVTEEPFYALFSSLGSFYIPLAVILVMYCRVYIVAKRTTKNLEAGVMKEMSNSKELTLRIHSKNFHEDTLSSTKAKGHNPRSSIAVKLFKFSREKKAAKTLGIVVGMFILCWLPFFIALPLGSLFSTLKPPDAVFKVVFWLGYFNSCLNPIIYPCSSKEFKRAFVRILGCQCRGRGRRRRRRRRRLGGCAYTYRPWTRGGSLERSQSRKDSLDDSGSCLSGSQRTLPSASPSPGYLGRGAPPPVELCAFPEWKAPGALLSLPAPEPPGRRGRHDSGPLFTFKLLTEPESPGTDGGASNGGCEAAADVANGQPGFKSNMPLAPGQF

[3] = target: T3, Alpha-2B adrenergic receptor (Homo sapiens, UniProt P18089); assay: Binding affinity towards human alpha-2B adrenergic receptor expressed in Chinese Hamster ovary (CHO) cells; type: cell-based
T3 sequence (P18089 whole entry): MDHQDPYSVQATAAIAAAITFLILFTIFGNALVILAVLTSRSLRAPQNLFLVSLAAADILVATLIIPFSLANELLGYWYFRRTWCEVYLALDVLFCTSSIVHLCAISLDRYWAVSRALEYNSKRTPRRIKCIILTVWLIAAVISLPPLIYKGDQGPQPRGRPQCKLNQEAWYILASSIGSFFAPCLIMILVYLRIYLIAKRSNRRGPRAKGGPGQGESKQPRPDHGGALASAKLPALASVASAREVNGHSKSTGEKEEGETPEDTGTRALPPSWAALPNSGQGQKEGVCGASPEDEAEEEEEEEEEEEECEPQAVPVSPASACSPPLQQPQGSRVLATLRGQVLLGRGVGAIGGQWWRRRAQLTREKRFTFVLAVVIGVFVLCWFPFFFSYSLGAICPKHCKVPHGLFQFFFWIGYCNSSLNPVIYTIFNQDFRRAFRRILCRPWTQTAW

[4] = target: T4, Alpha-1D adrenergic receptor (Rattus norvegicus) (UniProt P23944); assay: Potency against alpha-1D adrenergic receptor is determined by phenylephrine-induced contractions in rat; type: functional
T4 sequence (whole entry): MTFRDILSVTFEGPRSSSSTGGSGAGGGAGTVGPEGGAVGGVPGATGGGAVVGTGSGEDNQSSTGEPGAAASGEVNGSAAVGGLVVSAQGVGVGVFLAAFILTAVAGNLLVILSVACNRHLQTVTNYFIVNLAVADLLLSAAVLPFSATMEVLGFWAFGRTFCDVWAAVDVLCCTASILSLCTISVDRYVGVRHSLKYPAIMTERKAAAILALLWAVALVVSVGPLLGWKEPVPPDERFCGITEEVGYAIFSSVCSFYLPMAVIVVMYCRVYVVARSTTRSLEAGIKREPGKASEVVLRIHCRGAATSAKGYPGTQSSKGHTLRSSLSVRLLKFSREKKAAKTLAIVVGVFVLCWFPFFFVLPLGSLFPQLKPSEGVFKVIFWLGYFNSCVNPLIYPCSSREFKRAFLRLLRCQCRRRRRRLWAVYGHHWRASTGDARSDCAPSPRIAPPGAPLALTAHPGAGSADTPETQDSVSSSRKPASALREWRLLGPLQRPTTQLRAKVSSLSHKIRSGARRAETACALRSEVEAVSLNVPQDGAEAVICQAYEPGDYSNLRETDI
Outline: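 Isolated rat aorta contracted with phenylephrine, with cumulative concentration–response curves run with and without antagonist. KB = antagonist concentration/(dose ratio − 1) by Schild, where dose ratio is the phenylephrine EC50 with antagonist over EC50 without. Means with 95% confidence limits, N = 4–6 experiments.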

[5] = target: T5, Alpha-2C adrenergic receptor (Homo sapiens, UniProt P18825); assay: Binding affinity towards human alpha-2C adrenergic receptor expressed in Chinese Hamster ovary (CHO) cells; type: cell-based
T5 sequence (P18825 whole entry): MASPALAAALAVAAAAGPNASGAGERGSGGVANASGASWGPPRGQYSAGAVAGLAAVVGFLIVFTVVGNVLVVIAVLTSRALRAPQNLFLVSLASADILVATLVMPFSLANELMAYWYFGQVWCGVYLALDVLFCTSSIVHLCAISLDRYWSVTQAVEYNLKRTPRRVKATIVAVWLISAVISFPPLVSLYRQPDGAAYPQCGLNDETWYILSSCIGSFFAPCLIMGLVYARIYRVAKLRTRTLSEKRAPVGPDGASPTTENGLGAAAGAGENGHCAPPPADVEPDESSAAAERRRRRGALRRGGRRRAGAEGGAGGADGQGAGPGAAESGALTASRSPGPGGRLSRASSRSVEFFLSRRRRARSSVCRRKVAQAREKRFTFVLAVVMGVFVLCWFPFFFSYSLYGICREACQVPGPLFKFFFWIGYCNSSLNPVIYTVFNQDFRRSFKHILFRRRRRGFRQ

[6] = target: T6, Alpha-2A adrenergic receptor (Homo sapiens, UniProt P08913); assay: (§1) Binding affinity towards human alpha-2A adrenergic receptor expressed in Chinese Hamster ovary (CHO) cells; type: cell-based
T6 sequence (P08913 whole entry): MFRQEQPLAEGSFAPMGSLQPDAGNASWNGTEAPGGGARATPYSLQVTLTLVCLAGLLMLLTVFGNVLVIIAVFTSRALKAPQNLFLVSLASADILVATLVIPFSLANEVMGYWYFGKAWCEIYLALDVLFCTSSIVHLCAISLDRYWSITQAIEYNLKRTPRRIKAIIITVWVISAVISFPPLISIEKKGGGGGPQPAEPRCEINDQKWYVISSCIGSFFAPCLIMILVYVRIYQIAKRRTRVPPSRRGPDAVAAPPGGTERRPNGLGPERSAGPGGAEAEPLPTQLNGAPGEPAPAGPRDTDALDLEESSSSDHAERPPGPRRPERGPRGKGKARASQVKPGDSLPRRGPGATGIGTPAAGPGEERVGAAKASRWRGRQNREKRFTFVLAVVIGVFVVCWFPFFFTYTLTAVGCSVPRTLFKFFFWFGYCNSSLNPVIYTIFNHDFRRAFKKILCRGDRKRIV

[7] = target: T7, Alpha-1D adrenergic receptor (Homo sapiens, UniProt P25100); assay: Binding affinity towards human alpha-1D adrenergic receptor expressed in human embryonic kidney (HEK293) cells
T7 sequence (P25100 whole entry): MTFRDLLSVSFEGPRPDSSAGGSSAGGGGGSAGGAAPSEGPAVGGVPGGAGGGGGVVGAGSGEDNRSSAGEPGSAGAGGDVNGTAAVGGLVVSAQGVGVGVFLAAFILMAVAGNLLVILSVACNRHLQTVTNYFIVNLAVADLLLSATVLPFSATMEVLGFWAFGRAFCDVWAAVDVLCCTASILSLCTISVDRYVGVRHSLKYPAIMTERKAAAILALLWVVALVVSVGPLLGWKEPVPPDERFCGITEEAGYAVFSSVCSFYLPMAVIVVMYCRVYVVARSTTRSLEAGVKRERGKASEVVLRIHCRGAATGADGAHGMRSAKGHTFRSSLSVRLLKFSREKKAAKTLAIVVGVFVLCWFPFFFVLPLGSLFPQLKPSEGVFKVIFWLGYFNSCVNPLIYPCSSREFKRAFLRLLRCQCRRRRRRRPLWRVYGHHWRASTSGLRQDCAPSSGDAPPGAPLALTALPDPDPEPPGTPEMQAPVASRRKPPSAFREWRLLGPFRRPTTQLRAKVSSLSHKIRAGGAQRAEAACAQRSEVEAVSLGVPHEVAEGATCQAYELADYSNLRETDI

[8] = target: T6, Alpha-2A adrenergic receptor; assay: as §1; type: functional, cell-based

Ki [1] [nM]	Ki [2] [nM]	Ki [3] [nM]	Kb [4] [nM]	Ki [5] [nM]	Ki [6] [nM]	Ki [7] [nM]	Ki [8] [nM]	SMILES
26.8	843	18	2.9	12.8	23.8	49.7		Cc1ccc(N(NC2=NCCN2)c2cccc(O)c2)cc1
19.9	103	7.3	7.4	3.8	6.3	17.5		COc1cccc(N(NC2=NCCN2)c2ccc(C)cc2)c1
5620			13000		18600			Cc1ccc(N(NC2=NCCO2)c2cccc(O)c2)cc1
5740			> 30000				24600	COc1cccc(N(NC2=NCCO2)c2ccc(C)cc2)c1
